Source: PubChem BioAssay
OXTR ag: human OXTR agonists, primary screen, fluorescence, CHO-OTR cells, Fluo-8 calcium. activation, % at 3 µM. Oxytocin receptor (Homo sapiens), P30559. 0.32% of 320,000 active. Fluo-8 calcium fluorescence; normalized: DMSO 0%, oxytocin 100%;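 active means activation above the mean of all tested compounds plus 3 SD, cutoff set per screening run, cut at about 20% in these data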;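 further: peak over basal fluorescence ratio from a 100 s FLIPR kinetic read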
Target sequence (P30559 whole entry, looked up): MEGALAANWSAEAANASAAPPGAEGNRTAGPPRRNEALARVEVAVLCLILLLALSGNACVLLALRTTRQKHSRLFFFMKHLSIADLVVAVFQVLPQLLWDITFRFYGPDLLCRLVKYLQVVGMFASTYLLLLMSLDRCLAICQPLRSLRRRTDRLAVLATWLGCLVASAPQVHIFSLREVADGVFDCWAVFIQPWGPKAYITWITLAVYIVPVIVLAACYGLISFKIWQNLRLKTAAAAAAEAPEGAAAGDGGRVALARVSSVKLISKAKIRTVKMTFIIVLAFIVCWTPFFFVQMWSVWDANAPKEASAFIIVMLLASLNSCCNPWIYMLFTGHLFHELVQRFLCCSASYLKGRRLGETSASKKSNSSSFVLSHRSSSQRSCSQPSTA
TAAR1 antag: human TAAR1 antagonists, primary screen, Fluo-8 calcium fluorescence, CHO RD-HGA16 cells; Trace amine-associated receptor 1 (Homo sapiens), Q96RJ0; antagonist; AID 624466, 2012; inhibition, % at 3 µM; 1.5% of 360,000 active;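 active means inhibition above a per-plate cutoff, the mean inhibition of test compounds on that plate plus 3 SD, cut at about 49% in these data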;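 further: 0% = DMSO plus EC80 beta-PEA response and 100% = DMSO alone without agonist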
Target sequence (Q96RJ0 whole entry, looked up): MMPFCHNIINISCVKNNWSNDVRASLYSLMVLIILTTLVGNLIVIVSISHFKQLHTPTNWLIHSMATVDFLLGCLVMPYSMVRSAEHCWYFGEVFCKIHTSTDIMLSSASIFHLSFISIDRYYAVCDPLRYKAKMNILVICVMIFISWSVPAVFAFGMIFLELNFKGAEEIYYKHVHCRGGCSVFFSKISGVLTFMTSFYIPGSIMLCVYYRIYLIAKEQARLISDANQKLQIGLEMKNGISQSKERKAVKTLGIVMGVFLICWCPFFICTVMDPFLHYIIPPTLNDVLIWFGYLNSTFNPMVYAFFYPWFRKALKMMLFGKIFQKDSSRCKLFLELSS
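Test system: CHO RD-HGA16 cells bearing hTAAR1 | Reagent: β-PEA, EC80 | Compound dosing: 3 µM, single point | Schedule: Dye loading 75 min at 37 °C, then 30 min room temperature | Signal: Calcium fluorescence with Fluo-8 | Evaluation: Percent inhibition of PEA-evoked calcium signal, max/basal emission ratio | Control set: DMSO-only wells and EC80 β-PEA-stimulated wells | Repeats: Singlicate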
OXTR potentiate: human OXTR potentiators, primary screen, fluorescence, CHO-OTR cells, Fluo-8 calcium; Fluo-8 calcium fluorescence, potentiator mode; 0% = oxytocin EC15, 100% = EC100; activation, % at 3 µM; 0.061% of 320,000 active;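 active means activation above that plate's cutoff, the mean activation of tested compounds plus 3 SD, cut at about 6.6% in these data, passing the limit was not always enough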;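 further: 100% uses oxytocin at 75 nM as the full agonist control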
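Assay system: CHO-OTR cells, human receptor / Also added: oxytocin at about EC15, sub-maximal agonist stimulus / Dosing: single dose, 3.0 µM nominal final compound concentration / Incubation: 6 min pre-incubation, 100 s read / Technique: Fluo-8 calcium dye fluorescence / Read-out: % activation vs EC15 and EC100 oxytocin / Benchmarks: EC15 oxytocin low, 75 nM oxytocin high / Replicates: singlicate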
TAAR1 agonist: human TAAR1 agonists, primary screen, Fluo-8 calcium fluorescence, CHO RD-HGA16 cells; AID 624467, 2012; 0.99% of 360,000 active; activation, % at 3 µM; vehicle wells 0%, saturating PEA agonist 100%; Trace amine-associated receptor 1 (Homo sapiens), Q96RJ0;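 active means activation above the mean activation of all test compounds in the run plus 3 SD, cut at about 38% in these data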
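Repeats: no replicates (n 1) | Material: CHO-derived RD-HGA16 cells with stable Gα16 and human TAAR1 | Technique: Kinetic Fluo-8 calcium fluorescence | Schedule: 17-24 h seeding, 75 min 37 °C dye, 30 min RT | Evaluation: % activation from peak over basal fluorescence ratio, DMSO-to-PEA scaled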
V1aR counter: agonists of human V1a receptor, primary screen, counter-screen for OXTR agonist project, fluorescence, CHO-V1R cells | 0.25% of 320,000 active | activation, % at 3 µM | Vasopressin V1a receptor (Homo sapiens), P37288 | AID 2797, 2010 | Fluo-8 calcium fluorescence, agonist mode; 0% DMSO, 100% 3 nM vasopressin;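 active means activation above the mean activation of all tested compounds plus 3 SD, per screening run, cut at about 20% in these data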;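 further: signal is peak over basal fluorescence ratio across a 100 second FLIPR read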
TAAR1 ag conf: human TAAR1 agonists, retest of hits, confirmation, Fluo-8 calcium fluorescence, CHO RD-HGA16 cells. shares compounds with TAAR1 agonist. scaled: DMSO 0%, maximal phenethylamine 100%. activation, % at 3 µM. 82% of 2,400 active. AID 651783, 2012;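 active means activation above a cutoff set at the run's mean compound activation plus 3 SD, cut at about 39% in these data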
Ga16 nonsel ag: nonselective calcium mobilization agonists, CHO-Ga16 cells, counter-screen for hTAAR1 agonist project, cell-based, fluorescence, CHO-Ga16 parental line; shares compounds with TAAR1 agonist; Fluo-8 calcium fluorescence; normalized to maximal ATP response, DMSO zero; activation, % at 3 µM; 50% of 2,400 active; AID 651787, 2012;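 active means activation above the run cutoff, the mean activation over all tested wells plus 3 SD, cut at about 12% in these data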;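 further: 0% = DMSO wells and 100% = maximal ATP response on the peak over basal ratio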
TAAR1 desens: TAAR1 desensitization by agonist hits, confirmation, counter-screen for TAAR1 agonist project, cell-based, fluorescence, tachyphylaxis. shares compounds with TAAR1 agonist. inhibition, % at 3 µM. 46% of 2,400 active. CHO RD-HGA16 hTAAR1, Fluo-8 calcium, beta-PEA response inhibition;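 active means inhibition above the run cutoff, the mean inhibition of all test compounds plus 3 SD, cut at about 49% in these data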;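 further: beta-PEA stimulus applied at its EC80; loss of beta-PEA calcium signal after compound pretreatment read as receptor desensitization; 0% = DMSO with beta-PEA at EC80 and 100% = DMSO alone without agonist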
Ga16 nonsel ant: inhibition of ATP-evoked calcium response in CHO-Ga16 cells, counter-screen for TAAR1 agonist project, cell-based, fluorescence; CHO-Ga16 ATP-induced calcium, Fluo-8 fluorescence; 39% of 2,400 active; AID 651952, 2012; shares compounds with TAAR1 agonist; inhibition, % at 3 µM;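 active means inhibition above the plate's mean compound inhibition plus 3 SD, computed per plate, cut at about 22% in these data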;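 further: 0% = EC80 ATP with DMSO and 100% = DMSO wells without ATP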
* = called active by the depositor; nt = not tested or not shown. Rows were chosen to be rich in hits. Some 2.3% of all compounds tested hit in one or more screens of this group.

SMILES	OXTR ag	TAAR1 antag	OXTR potentiate	TAAR1 agonist	V1aR counter	TAAR1 ag conf	Ga16 nonsel ag	TAAR1 desens	Ga16 nonsel ant
O=C(Cc1nnc(NC(=O)Nc2ccccc2)s1)NCc1ccccc1	0	39	-1	60*	0	80*	2	64*	10
CCCCC#Cc1ccccc1COC[B-](F)(F)F	nt	-21	nt	1	nt	nt	nt	nt	nt
CCC(CC)NC(=O)CON=C1c2ccccc2-c2ccccc21	-2	21	-3	43*	-1	14	10	20	8
COc1ccc(NC(C)=O)cc1NS(=O)(=O)c1ccc2c(c1)OCCO2	2	8	-1	1	0	nt	nt	nt	nt
O=c1c2ccc(Cl)cc2nc(-c2cccc(C(F)(F)F)c2)n1O	10	2	-13	52*	5	22	32*	8	11
O=C(Nc1cccc2ccccc12)N1CCc2ccccc2C1	-1	74*	-5	77*	1	78*	2	65*	8
N=c1c2c(-c3ccccc3)c(-c3ccccc3)n(Cc3ccco3)c2ncn1CCCn1ccnc1	-1	-18	-6	21	1	nt	nt	nt	nt
CS(=O)(=O)N(CC(=O)N1CCc2ccccc2C1)c1cccc(F)c1	0	-4	-4	4	1	nt	nt	nt	nt
Cc1nc2sc(C(c3ccco3)N3CCc4ccccc4C3)c(O)n2n1 (stereo unspecified)	0	54*	-7	76*	1	96*	8	70*	4
S=C1NCN(CCc2ccccc2)CN1Cc1ccccc1	1	-32	3	33	3	nt	nt	nt	nt
COc1ccc(NC(=O)CN(C)C(=O)c2cc(-c3ccco3)nc3ccccc23)cc1	-1	36	-3	13	0	nt	nt	nt	nt
COc1ccc(CN2C(=O)C(CC(=O)NC3CC3)CC(C(=O)N(C)C)=C2C)cc1 (stereo unspecified)	nt	-18	nt	2	nt	nt	nt	nt	nt
CCOC(=O)Cc1ccc(Nc2nc(NC)nc3ccsc23)cc1	nt	-1	nt	10	nt	nt	nt	nt	nt
O=C(/C=C/c1ccco1)Nc1ccccc1N1CCCCC1	-2	-2	2	6	0	nt	nt	nt	nt
CCN1C(=O)N[C@H]2C[C@H](C(=O)N3CCCC3)[C@H](C)[C@H](c3ccccc3)C[C@H]21	nt	-19	nt	1	nt	nt	nt	nt	nt
COc1ccc(Nc2cc(C)nc(N)n2)cc1	1	0	-4	18	0	nt	nt	nt	nt
O=C(NCCc1ccccc1)C1(c2ccccc2)CCCC1	-2	-5	1	23	-2	nt	nt	nt	nt
CN(C)Cc1c(C(=O)N/N=C/c2ccco2)nnn1-c1nonc1N	1	-1	1	-1	1	nt	nt	nt	nt
Cc1cccc(/C=N\Nc2cn[nH]c(=O)c2Cl)c1	-2	70*	1	53*	-2	88*	-2	72*	0
COc1ccccc1CCNC(=O)C1CCCO1 (stereo unspecified)	1	13	-6	43*	0	73*	2	30	5
CC1NC(=O)NC1CCCCCC(=O)NCCc1ccccc1 (stereo unspecified)	-1	40	-5	48*	0	78*	8	74*	5
Cc1oc(-c2cccs2)nc1CS(=O)CC(=O)NCCc1ccccc1 (stereo unspecified)	-2	-21	-4	58*	0	73*	4	34	4
Cc1ccc(C2NC(=O)c3[nH]nc(-c4ccccc4)c32)cc1 (stereo unspecified)	nt	-23	nt	3	nt	nt	nt	nt	nt
Nc1nc(N)c2cc(Sc3ccc(Cl)cc3)ccc2n1	nt	28	nt	60*	nt	65*	40*	56*	40*
CCOC(=O)C1=C(Cc2ccc(C)cc2)C(=O)c2ccccc2C1=O	5	54*	-5	54*	4	19	23*	42	44*
SMILES	OXTR ag	TAAR1 antag	OXTR potentiate	TAAR1 agonist	V1aR counter	TAAR1 ag conf	Ga16 nonsel ag	TAAR1 desens	Ga16 nonsel ant
CC1CCN(CC(=O)N2CCCc3c2c(=O)oc2ccc(OCc4ccccc4)cc32)CC1	-3	1	0	2	0	nt	nt	nt	nt
ClC(/C=N/n1cnnc1)=C/c1ccccc1	7	-7	-5	76*	3	62*	30*	8	17
Cc1oc(-c2ccccc2)nc1CS(=O)CC(=O)N1CCc2ccccc2C1 (stereo unspecified)	-2	-15	3	56*	-1	91*	0	44	2
COc1ccccc1CCn1cnc(Cc2cccc(F)c2)c1C(C)C	nt	42	nt	37	nt	nt	nt	nt	nt
CCCCNC(=O)C[C@@H]1C[C@@]2(C(=O)OCC)CCCC=C2N(CCc2ccc(OC)c(OC)c2)C1=O	nt	-25	nt	1	nt	nt	nt	nt	nt
Cc1cccc(-n2c(C)nc3cc(C(=O)NCCN4CCOCC4)ccc32)c1	nt	-10	nt	4	nt	nt	nt	nt	nt
O=C(c1ncn(Cc2ccccc2)c1C(=O)N1CCN(c2ccccc2)CC1)N1CCN(c2ccccc2)CC1	0	13	-8	10	1	nt	nt	nt	nt
